# High-throughput results from PubChem.
# This is one part of a sample in which hits are shown more often than they occur.
# UPR XBP1 act: activators of adaptive arm of unfolded protein response (XBP1); CHO-XBP1 luciferase reporter, IRE1-XBP1 UPR activation, luminescence; percent of tunicamycin response, DMSO as zero; AID 463104; hit rate 0.33% among 330,000; activation, % at 20 µM;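 active means versus positive control, 20 µM dose yields 30% or more activation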;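 further: 100% = tunicamycin at 10 µg/mL and 0% = DMSO only wells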
#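 Test system: CHO-XBP1 luciferase reporter cells | Buffer or medium: Serum-containing F12 medium, 10% FBS | Schedule: 6 h compound exposure at 37 °C, 5% CO2 | Detection: Steady-Glo luciferase glow luminescence, 10 min after reagent addition | Read-out basis: Activation, % of tunicamycin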
# A1 inh: inhibitors of the anti-apoptotic protein A1, read as caspase activation | caspase activation, % (concentration not given with the values) | hit rate 0.066% among 330,000 | MEF A1-2A-BIM cells, Caspase-Glo 3/7 luminescence, 3 h; percent of clofoctol response, vehicle zero;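 active means over half of replicate activation scores above 10%, or exactly half above 10 with the replicate mean above 10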
# CHOP UPR activ: activators of apoptotic arm of unfolded protein response (CHOP). AID 449763. activation, % at 10 µM. hit rate 0.34% among 330,000. CHO-CHOP luciferase reporter, UPR activation, luminescence; percent of tunicamycin response over DMSO baseline;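 active means at 10 µM dose, activation of 40% or more, normalized to positive control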;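 further: 100% = tunicamycin at 10 µg/mL and 0% = DMSO alone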
#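 Test system: CHO-CHOP cells, stable luciferase reporter of PERK-eIF2a-CHOP signalling | Quantity: 500 CHO-CHOP cells per well | Buffer or medium: F12 plus 10% serum | Compound dosing: 10 µM single point, 0.5% DMSO | Schedule: 6 h compound treatment, 37 °C | Signal: Luciferase luminescence | Control set: Tunicamycin high control, DMSO low control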
# CHOP inh: blocks CHOP induction under ER stress | CHO-K1 CHOP-promoter luciferase, tunicamycin-induced, 15-18 h | inhibition, % at 10 µM | hit rate 3.8% among 220,000;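 active means compounds that reduced the stress-induced luciferase reporter signal by more than about 70% of percent inhibition, limit read from the data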;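 further: 0% = tunicamycin plus vehicle and 100% = wells without tunicamycin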
# CHOP inh conf: confirmation of CHOP induction inhibitors | inhibition, % at 10 µM | hit rate 45% among 2,100 | shares compounds with CHOP inh | CHO-CHOP promoter luciferase reporter, tunicamycin-induced, luminescence;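 active means mean of three repeat readings of reporter signal inhibition above a set limit, cut at about 70% in these data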;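 further: 0% = tunicamycin plus vehicle and 100% = wells lacking tunicamycin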
# * marks the source's active call; other numbers are inactive results; ? = inconclusive; / = no result shown.
SMILES,UPR XBP1 act,A1 inh,CHOP UPR activ,CHOP inh,CHOP inh conf
Cc1ccc(S(=O)(=O)CC#CCOC(=O)c2ccc([N+](=O)[O-])cc2)cc1,-1,?,0,107*,108*
O=C(/C=C/c1ccccc1)NC(=S)Nc1ccc(N2CCOCC2)cc1,-1,2,1,28,/
CCOC(=O)c1c(S(=O)(=O)N2CCc3ccccc32)c(C)n(C)c1C,-2,1,-1,/,/
CCCCC1=CC2=C(c3ccco3)C(=O)C(C)(OC(=O)c3ccc(OC)cc3)C(=O)C2=CN1c1ccccc1 (configuration not stated),-1,1,1,104*,-64
O=S1(=O)c2ccccc2OC(COCc2ccccc2)CN1C1CC1 (configuration not stated),0,/,1,/,/
COc1ccc(CNc2nc3ccccc3n2CCN2CCCCC2)cc1,0,-1,0,21,/
Cc1ccc(S(=O)(=O)/N=C2\C=C(Nc3cccc(C(=O)O)c3)C(=O)c3ccccc32)c(C)c1,-10,-1,9,/,/
Cc1cccc(/C=c2\s/c(=C\C(=O)C(C)(C)C)[nH]c2=O)c1,5,-1,3,19,/
Cc1ccc2sc(NC(=O)c3ccc(N4C(=O)CCC4=O)cc3)nc2c1C,-1,2,-1,100*,-21
O=c1[nH]c2cc3c(cc2cc1C(c1nnnn1Cc1ccccc1)N1CCCCCC1)OCCO3 (configuration not stated),1,1,1,101*,29
Cc1ccc(N2CC(=O)Nc3c(oc4nc(-c5ccccc5)cc(C)c34)C2=O)cc1,2,-1,3,97*,-69
CSC(SC)=C(C#N)C(=O)c1ccccc1,-8,6.7*,39,107*,102*
C#CCSc1nncn1C(=O)/C=C/c1ccccc1,1,0,5,105*,-8
Cc1ccccc1NCc1ccccc1O,-1,0,0,33,/
CC1CN(S(=O)(=O)c2cccc(C(=O)OC/C(O)=C(\C#N)c3nc4ccccc4[nH]3)c2)CC(C)O1 (configuration not stated),-1,0,1,106*,29
Cc1cccc(NC(=O)C2CCCN(C(=O)NC3CCCCC3)C2)c1C (configuration not stated),2,0,0,14,/
CC1=CN2C(=N)/C(=C/c3ccc([N+](=O)[O-])o3)C(=O)N=C2S1,/,-1,/,107*,29
O=C(CCN1C(=O)c2ccccc2C1=O)CN1CCOCC1,-3,0,-1,12,/
Cc1ccccc1OCCn1cc(C(=O)C(=O)N2CCOCC2)c2ccccc21,-1,1,4,16,/
CCOC(=O)/C(=N/Nc1ccc(OC)cc1)Sc1nnc(CCc2ccccc2)n1-c1ccccc1,1,0,0,10,/
O=C(Nc1cccc(Cl)c1Cl)c1cc(S(=O)(=O)NCCc2ccccc2)ccc1F,-2,0,0,97*,88*
CCCCS(=O)(=O)/C=C\C=C/S(=O)(=O)CCCC,-10,3,-12,/,127*
O=C(Oc1oc(-c2ccco2)nc1C=Nc1ccccc1)c1ccoc1,2,1,2,109*,-5
CCCCn1c(N)c(N(CC(C)C)C(=O)c2ccc(S(=O)(=O)N(CC)c3ccccc3)cc2)c(=O)[nH]c1=O,0,0,2,/,/
CC1=C(C)/C(=N\OC(=O)/C=C/c2ccccc2)C=CC1=O,-9,-2,2,104*,-143
SMILES,UPR XBP1 act,A1 inh,CHOP UPR activ,CHOP inh,CHOP inh conf
O=C(Nc1ccc(Cl)cc1)N1CCC(c2nc(-c3ccc(F)cc3)no2)CC1,-1,0,1,104*,4
C=CCn1c(=O)[nH]c2cc(C(=O)N3CCN(c4cc(C)ccc4C)CC3)ccc2c1=O,1,-1,-3,97*,63
NNc1ncnc2c1cnn2-c1ccccc1,11,-1,3,6,/
COc1ccccc1NC(=O)CCNC(=O)Cn1ccc2ccccc2c1=O,0,0,-1,10,/
Cc1cccc(OCC(=O)N/N=C\c2cn(C)c3ccccc23)c1,0,-1,1,55,/
Cc1ccc(C(C(=O)NCc2ccco2)N(C(=O)CNC(=O)c2cccs2)c2c(C)cccc2C)cc1 (configuration not stated),19,1,5,101*,80*
Cc1nc2ccccn2c1C(=O)N=Nc1c(O)n(CCC(C)C)c2ccccc12,6,0,2,101*,105*
CN(C)S(=O)(=O)c1ccc(N2CCCC2)c(C(=O)Nc2nc3c(ccc4ccccc43)s2)c1,1,2,1,34,/
O=C(N=Nc1c(O)[nH]c2ccccc12)c1ccc(CN2CCOCC2)cc1,-3,0,3,0,/
CCC(C)[C@@H](NC(=O)OC(C)(C)C)c1nnc(S(=O)(=O)Cc2cccc(C)c2)o1 (some centres not stated),/,/,/,106*,107*
O=c1oc2ccccc2c(N2CCCC2)c1CN1CCCC1,-4,0,2,21,/
Cc1nc(N)sc1-c1csc(Nc2ncccn2)n1,/,/,/,103*,-211
CS(=O)(=O)c1nc(-c2ccccc2)cc(C(F)(F)F)n1,-1,0,-1,/,117*
Cc1ccc(SCc2cc(=O)[nH]c(Nc3nc(C)c4ccc(C)cc4n3)n2)cc1,2,0,1,17,/
O=C(O)CCCCCN1C(=O)/C(=C\c2cn(-c3ccccc3)nc2-c2cccs2)SC1=S,-1,0,3,9,/
O=C1c2cccc3c([N+](=O)[O-])ccc(c23)C(=O)N1c1nccs1,-6,-1,-9,110*,38
Cc1ccc(-c2nc3cc(N)ccc3o2)cc1,-2,-7,-1,102*,60
O=C(NNc1ccccc1Br)C(O)(c1cccc(C(F)(F)F)c1)c1cccc(C(F)(F)F)c1,2,0,17,103*,118*
O=C(NCc1ccccc1F)C1CC(=O)N(c2ccc3c(c2)OCCO3)C1 (configuration not stated),-2,0,3,/,/
COc1ccc(S(=O)(=O)N2CCCCC2)cc1C(=O)Nc1cc(C)on1,-2,1,1,/,/
CCOc1ccc(NC(=NCc2ccc3c(c2)OCO3)SC2CC(=O)N(c3ccc(OCC)cc3)C2=O)cc1 (configuration not stated),18,-1,12,98*,30
O=C(CCl)Nc1cccc(-c2cnc3ccccc3n2)c1,-4,-1,-1,/,84*
CC(C)C[C@H](NC(=O)c1[nH]cnc1C(=O)Nc1ccccc1)C(=O)OC(C)(C)C,5,0,1,106*,112*
O=C(N/N=C/c1ccc2c(c1)OCO2)c1sc2cc(Cl)ccc2c1Cl,-1,0,1,25,/
CCOC(=O)c1ccc(NC(=O)CCC2COc3ccccc3O2)cc1 (configuration not stated),-3,-1,-2,34,/
COc1ccc(/C=N/NC(=O)C(=O)/C=C2\NC3(CCCC3)Cc3ccccc32)cc1,3,-1,5,10,/
C=CCSc1n[nH]c(-c2ccc(OCCCC)cc2)n1,5,0,3,106*,97*
Cc1ccccc1-c1noc(-c2ccc(O)cc2)n1,2,-6,3,105*,23
CCOC(=O)Cc1csc(NC(=O)NC2(C(F)(F)F)Oc3ccc(Cl)cc3O2)n1 (configuration not stated),11,0,7,105*,111*
